Test [1] can be described thus: inhibitors of TNFa-induced NFkB p65 translocation, primary screen, imaging, HUVEC, MLSMR starter and 10KST1 sets (AID 438;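 active means inhibition above 20% together with a positive visual image hit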;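 further: compound added about 3h40 before a 20 min TNFalpha stimulation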;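 on inhibition: signal is the nuclear over cytoplasmic p65 intensity ratio per well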). The conditions noted are these: HUVEC TNFa-induced p65 nuclear translocation; cell count: measured here: nuclei count (cytotoxicity indicator), at 2.08 µM; inhibition: at 2 µM, stronger effect = higher value, 0% TNFa-plus-vehicle, 100% no-TNFa wells.
The nature of test [2]: endothelial E-selectin expression blockers – imaging, HUVEC, immunofluorescence, MLSMR starter and 10KST1 sets, primary screen (AID 487;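 active means visually confirmed hit in the image check and inhibition above 20%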;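 on inhibition: signal is fraction of cell area covered by stained E-selectin grains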;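 on nuclei count: 100% = median nuclei count of all wells on the same plate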). The conditions noted are these: HUVEC TNFalpha-induced E-selectin immunofluorescence imaging, at 2 µM; inhibition: stronger effect = higher value; nuclei count: measured here: cell number, toxicity.
A short description of test [3]: Primary imaging screen for DUSP6 inhibitors that restore phospho-Erk in transfected HeLa cells, chemical complementation (AID 609).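 On inhibition: phospho-Erk level distribution per well compared with pooled transfected vehicle control wells.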 To be noted: HeLa MKP-3 transfected, phospho-Erk imaging KS statistic, at 10 µM, cells stimulated with TPA for 15 min.
The target of test [4] is Dual specificity protein phosphatase 6 (Homo sapiens) (UniProt Q16828). Described as above. The conditions noted are these: HeLa MKP-3 transfected, phospho-Erk imaging KS statistic; at 10 µM; stronger effect = higher value; cells stimulated with TPA for 15 min.
Chain of Dual specificity protein phosphatase 6 (Homo sapiens) (Q16828 whole entry, looked up): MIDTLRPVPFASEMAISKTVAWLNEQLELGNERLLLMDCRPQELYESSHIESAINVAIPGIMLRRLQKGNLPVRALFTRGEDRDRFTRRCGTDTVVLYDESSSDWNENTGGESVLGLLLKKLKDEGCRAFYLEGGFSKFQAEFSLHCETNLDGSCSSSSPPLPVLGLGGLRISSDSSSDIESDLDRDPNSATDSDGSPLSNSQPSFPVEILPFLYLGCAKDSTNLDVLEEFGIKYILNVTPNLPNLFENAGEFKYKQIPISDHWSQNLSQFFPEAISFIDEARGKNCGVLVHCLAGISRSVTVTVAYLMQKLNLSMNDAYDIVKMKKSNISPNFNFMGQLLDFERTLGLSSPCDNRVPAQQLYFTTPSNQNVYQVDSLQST
Test [5] concerns the target Voltage-gated potassium channel subunit beta-2 (Rattus norvegicus) (UniProt P62483). Briefly: inhibitors of rat Kvbeta2 reductase activity – biochemical, NADPH fluorescence, primary screen (AID 622;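 active means fluorescence slope higher than the sample average by over 3 SD, cut at about -0.22 in these data, passing the limit was not always enough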;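 further: slope of raw intensity against log time taken from 70 to 1610 s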). To be noted: recombinant KvBeta, 4-cyanobenzaldehyde reduction, at 10 µM, stronger effect = higher value.
The target is the same in test [6]. Briefly: enhancers of rat Kvbeta2 NADPH turnover – biochemical, NADPH fluorescence, primary screen (AID 623;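 active means NADPH fluorescence slope more negative than the mean of all samples by about 3 SD, 99.7% confidence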;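 further: fluorescence intensity change per second fitted from 20 to 320 s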). To be noted: Recombinant KvBeta, NADPH fluorescence decrease slope, 10 min; at 10 µM; stronger effect = lower value.
The target of test [7] is Alpha-2C adrenergic receptor (Homo sapiens) (UniProt P18825). Briefly: compounds altering alpha2C-coupled GIRK flux – cell-based, HEK293 alpha2C/GIRK1/2, thallium flux, primary screen (AID 624;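 active means fluorescence slope after compound addition differing from the mean of all screened samples at 99.7% confidence, in either direction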;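 further: slope of fluorescence ratio to pre-addition baseline per second over 15 to 24 s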). The conditions noted are these: thallium flux BTC fluorescence, at 10 µM, actives lie on both sides.
Chain of Alpha-2C adrenergic receptor (Homo sapiens) (P18825 whole entry, looked up): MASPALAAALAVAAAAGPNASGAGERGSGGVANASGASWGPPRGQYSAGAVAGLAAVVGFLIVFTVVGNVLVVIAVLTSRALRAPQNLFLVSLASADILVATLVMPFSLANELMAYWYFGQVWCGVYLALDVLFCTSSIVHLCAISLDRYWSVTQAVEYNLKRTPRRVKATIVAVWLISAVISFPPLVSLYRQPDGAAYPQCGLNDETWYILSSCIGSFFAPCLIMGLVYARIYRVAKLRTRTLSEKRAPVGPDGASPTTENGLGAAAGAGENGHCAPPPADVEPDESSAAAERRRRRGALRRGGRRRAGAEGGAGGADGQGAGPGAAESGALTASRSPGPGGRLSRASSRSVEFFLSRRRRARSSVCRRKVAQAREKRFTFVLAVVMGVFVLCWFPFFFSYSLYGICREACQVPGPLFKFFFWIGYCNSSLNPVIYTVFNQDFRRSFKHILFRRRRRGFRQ
A short description of test [8]: inhibitors of larval lipid processing in zebrafish, primary screen, whole organism, PED6 fluorescence, gall bladder and intestine (AID 686;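 active means a full or partial loss of lipid-probe fluorescence in the fish gall bladder, intestine or both, judged by eye; inactive means no fluorescence loss, or compound toxic to the fish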;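 further: larvae 5 to 7 days old with five fish per well; signal comes from phospholipase A2 cleavage of quenched PED6 carried via bile; overnight exposure to compound and PED6 before scoring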). The conditions noted are these: Zebrafish larvae PED6 lipid processing, fluorescence scoring; screened at 20 µM (by protocol). An outline of the steps:
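Doses: 20 µM single dose. Test system: live zebrafish larvae aged 5-7 days, whole organism. Quantity: five larvae per well. Measured by: By-eye fluorescence microscopy. Reagent: ingested quenched lipid PED6 at 100 nM. Read-out: visual per-well fluorescence inhibition score. Times: overnight exposure of larvae to compound plus PED6.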

The nature of test [9]: loss of swimming-algae plug formation – whole organism, Chlamydomonas reinhardtii, WT vs cilia-less mutant, absorbance, 96-well, primary screen (AID 463189;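 active means inhibition at or above 50% relative to wild type and mutant plate controls; inactive means inhibition below 50%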;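 further: 0% = wild type cc124 cells in DMSO and 100% = ciliumless bld1 mutant cells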). To be noted: Chlamydomonas reinhardtii gravitaxis, OD600 absorbance, 2 days; at 10 µM; stronger effect = higher value.
[10] abbreviates: measured here: cell density z-score.
Where [11] appears, read: measured here: nuclear c-Myc green intensity z-score.
Where [12] appears, read: measured here: nuclear pErk red intensity z-score, stronger effect = higher value.

The structures appear in SMILES notation. The source made the active and inactive calls.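 How the source made its calls, unless noted: active means compounds giving at least 50% inhibition in the cell-based MKP-3 phosphatase rescue imaging test; inactive means the rest.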

What is called inhibition is the drop in the measured response relative to a control, in per cent.

Chain of Voltage-gated potassium channel subunit beta-2 (Rattus norvegicus) (P62483 whole entry, looked up): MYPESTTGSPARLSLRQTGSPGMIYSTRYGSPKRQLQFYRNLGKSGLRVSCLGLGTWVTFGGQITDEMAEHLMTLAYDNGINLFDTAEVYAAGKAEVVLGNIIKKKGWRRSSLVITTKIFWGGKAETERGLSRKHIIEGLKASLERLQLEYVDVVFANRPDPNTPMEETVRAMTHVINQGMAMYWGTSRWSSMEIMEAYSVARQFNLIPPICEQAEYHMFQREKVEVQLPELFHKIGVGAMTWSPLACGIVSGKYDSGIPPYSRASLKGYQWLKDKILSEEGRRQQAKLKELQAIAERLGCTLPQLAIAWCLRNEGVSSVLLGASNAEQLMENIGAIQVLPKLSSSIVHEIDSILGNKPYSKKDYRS

`Cc1cc(C)c(C#N)c(SCC(=O)NC2CC2)n1`: the cell count in test [1] was 646. For the same compound, the inhibition is -7.6% (inactive) in test [1], -12% (inactive) in test [2], 2.92% (inactive) in test [4] and 0.954% (inactive) in test [9]. In [2], this compound showed a nuclei count of 154%. For the same compound, the z-score is 2.42 in test [3] (setting [10]), -0.939 in test [3] (setting [11]) and 0.0715 in test [3] (setting [12]). The fluorescence slope in test [5] was -0.444 (inactive). For the same compound, the NADPH fluorescence slope in test [6] was -5.6e-05 (inactive). For the same compound, in [7], the slope was 0.00581 (inactive). The outcome in test [8] was inactive.

For `Cn1c2c(c(=O)n(C)c1=O)C(NC(=O)c1cccs1)(C(F)(F)F)C(=O)N2` (centres undefined), in test [1], the cell count was 497. The inhibition was 3.5% (inactive) in test [1], -80.8% (inactive) in test [2], 8.76% (inactive) in test [4] and 24.7% (inactive) in [9]. This compound also registered a nuclei count in test [2] of 147%. In addition, the z-score in test [3] (setting [10]) is 1.78; in test [3] (setting [11]), -0.706; in [3] (setting [12]), -0.81. The fluorescence slope in [5] was -0.537 (inactive). The NADPH fluorescence slope in test [6] was -9.1e-06 (inactive). Besides, the slope in [7] was 0.00621 (inactive). Further, the call in test [8] was inactive.

With `COc1ccc(N2CCN(C3CC(=O)NC3=O)CC2)cc1` (centres undefined), the cell count in test [1] stood at 540. Further, the inhibition in [1] was -26.9% (inactive); in [2] it was -161% (inactive); in test [4], 9.82% (inactive); in [9] it was 5.23% (inactive). In test [2], the nuclei count is 176%. The results for the z-score in [3] (setting [10]), in [3] (setting [11]) and in [3] (setting [12]) were 0.114, -0.641 and -1.94, respectively. For the same compound, the fluorescence slope in test [5] is -0.548 (inactive). In addition, the NADPH fluorescence slope in [6] was -4.7e-05 (inactive). In addition, the slope in test [7] is 0.00484 (inactive). Further, in test [8], the result was inactive.

As for `O=C(O)C1CCCCN1S(=O)(=O)c1cccc2nsnc12` (centres undefined), the cell count in [1] turned out to be 488. For the same compound, the inhibition is 9.4% (inactive) in [1], -8.1% (inactive) in test [2], -6.06% (inactive) in [4] and -16.5% (inactive) in test [9]. Moreover, in test [2], the nuclei count came out at 93.9%. For the same compound, the z-score in test [3] (setting [10]) was -0.854; in test [3] (setting [11]), 0.334; in [3] (setting [12]) it was -0.543. The fluorescence slope in test [5] is -0.498 (inactive). In test [6], the NADPH fluorescence slope was -3.9e-05 (inactive). In test [7], the slope is 0.0076 (inactive). Moreover, the compound was classed as inactive in [8].

Take `O=C(O)CC(NC(=O)COc1ccc(Cl)cc1Cl)C(=O)O` (centres undefined): the cell count in test [1] was 629. The inhibition in test [1] was -19.5% (inactive); in test [2], -11.7% (inactive); in test [4] it was -9.66% (inactive); in [9], 0.167% (inactive). The nuclei count in test [2] came out at 197%. Further, the z-score in test [3] (setting [10]) came out at 0.18; in [3] (setting [11]), 0.773; in test [3] (setting [12]), 0.0309. The fluorescence slope in test [5] was -0.404 (inactive). Further, in test [6], the NADPH fluorescence slope was -7.4e-05 (inactive). In addition, in [7], the slope was 0.00527 (inactive). In addition, the compound was classed as inactive in test [8].

Regarding `CN1C2C=C3C(C#N)=C(N)C(C#N)(C#N)[C@@H](c4cccs4)C3C1CC2` (some centres undefined), the cell count in test [1] stood at 494. In addition, the inhibition in test [1] was -6.5% (inactive); in [2] it was -7.4% (inactive); in test [4] it was 22.7% (inactive); in test [9], -3.84% (inactive). Moreover, the nuclei count in test [2] was determined as 116%. Besides, the z-score is 0.352 in test [3] (setting [10]), -1.56 in test [3] (setting [11]) and 0.939 in test [3] (setting [12]). Moreover, the fluorescence slope in [5] is -0.419 (inactive). In addition, the NADPH fluorescence slope in test [6] is 2.6e-06 (inactive). Also, in test [7], the slope was 0.00481 (inactive). Besides, in test [8], the compound was classed as inactive.

In the case of `COc1ccccc1N1CCN(C2CCN(C(=O)c3cc(OC)c(OC)c(OC)c3)CC2)CC1`, in test [1], the cell count stood at 454. The inhibition in test [1] was -8.3% (inactive); in test [2], -122% (inactive); in [4] it was -3.95% (inactive); in test [9] it was -0.971% (inactive). The compound also yielded a nuclei count in test [2] of 170%. The z-score in test [3] (setting [10]) was 0.498; in test [3] (setting [11]), -1.6; in test [3] (setting [12]) it was 1.25. The fluorescence slope in test [5] was -0.32 (inactive). Moreover, the NADPH fluorescence slope in test [6] is 2.2e-05 (inactive). Moreover, in test [7], the slope was 0.0055 (inactive). Also, the result in test [8] was inactive.

In the case of `CCOC(=O)c1cnc(SC2CC(=O)N(c3cccc(OC)c3)C2=O)nc1N` (centres undefined), the cell count in [1] came out at 591. For the same compound, the inhibition in test [1] is -4.7% (inactive); in test [2], -23.7% (inactive); in [4] it was -8.76% (inactive); in test [9], -8.83% (inactive). Also, in test [2], the nuclei count came to 155%. Besides, the z-score in test [3] (setting [10]) was 0.0661; in test [3] (setting [11]), -0.104; in test [3] (setting [12]) it was -0.161. The fluorescence slope in test [5] was -0.317 (inactive). In addition, the NADPH fluorescence slope in test [6] was -9.7e-06 (inactive). Moreover, the slope in [7] was 0.00504 (inactive). Also, the call in test [8] was inactive.

In the case of `COc1ccc2[nH]c(C)c(C(=O)CN3CCN(C(=O)c4ccco4)CC3)c2c1`, the cell count in [1] was 567. The inhibition was -7.1% (inactive) in test [1], -4.8% (inactive) in test [2], -7.01% (inactive) in test [4] and -1.6% (inactive) in [9]. Besides, the nuclei count in [2] stood at 165%. Also, the z-score in test [3] (setting [10]) is -1.11; in test [3] (setting [11]) it was -0.714; in [3] (setting [12]) it was 0.0705. Further, the fluorescence slope in [5] is -0.311 (inactive). The NADPH fluorescence slope in test [6] is -8.4e-06 (inactive). Further, the slope in test [7] was 0.00523 (inactive). Besides, the call in test [8] was inactive.

Regarding `CC(C)CC(NC(=O)OC(C)(C)C)C(=O)NCc1ccccc1` (centres undefined), the cell count in test [1] was found to be 626. For the same compound, the inhibition is -12.9% (inactive) in test [1], -28.9% (inactive) in test [2], 5.57% (inactive) in test [4] and 1.86% (inactive) in test [9]. In addition, the nuclei count in test [2] stood at 156%. Moreover, the z-score in [3] (setting [10]) was 1.56; in [3] (setting [11]), -1.58; in [3] (setting [12]), 0.0751. Also, the fluorescence slope in test [5] is -0.475 (inactive). Besides, in test [6], the NADPH fluorescence slope was -0.000315 (inactive). For the same compound, the slope in test [7] was 0.00412 (inactive). Moreover, the outcome in test [8] was inactive.

Take `Nc1nc(NC(=O)Cc2ccccc2)nn1-c1ccccc1`: the cell count in [1] was found to be 330. Besides, the inhibition is -5.8% (inactive) in test [1], 16% (inactive) in test [2], 9.42% (inactive) in [4] and 14.3% (inactive) in [9]. Further, the nuclei count in test [2] came out at 153%. For the same compound, the z-score in [3] (setting [10]) is -1.12; in test [3] (setting [11]), 1.13; in test [3] (setting [12]), 0.973. Moreover, the fluorescence slope in [5] is -0.381 (inactive). Moreover, the NADPH fluorescence slope in [6] was -0.000121 (inactive). The slope in test [7] was 0.00768 (inactive). In addition, the call in test [8] was inactive.

As to `Nc1nonc1-c1noc(-c2ccccc2)n1`, in test [1], the cell count is 480. Also, the inhibition in test [1] was -3.5% (inactive); in test [2] it was -26.8% (inactive); in test [4] it was 13.2% (inactive); in test [9], 33.2% (inactive). In test [2], this compound gave a nuclei count of 122%. Also, the z-score in test [3] (setting [10]) was 0.154; in [3] (setting [11]), 1.08; in test [3] (setting [12]), -0.0551. Also, the fluorescence slope in test [5] was -0.516 (inactive). In addition, the NADPH fluorescence slope in test [6] is -3.2e-05 (inactive). Also, the slope in test [7] was 0.00533 (inactive). In addition, in [8], the outcome was inactive.

Consider `CCOc1ccc(/C(O)=C2/C(=O)C(=O)N(CCN(CC)CC)C2c2ccco2)cc1` (centres undefined), for which the cell count in test [1] was 494. The inhibition in test [1] was -10.3% (inactive); in [2], -38.9% (inactive); in test [4], -15% (inactive); in test [9], -2.21% (inactive). In addition, the nuclei count in test [2] turned out to be 136%. Further, the z-score in [3] (setting [10]) is 0.106; in test [3] (setting [11]), 0.969; in [3] (setting [12]), -0.475. Besides, the fluorescence slope in test [5] was -0.521 (inactive). Besides, in test [6], the NADPH fluorescence slope is -4.6e-05 (inactive). Besides, the slope in test [7] is 0.00598 (inactive). Besides, the result in [8] was inactive.

Source of the values: PubChem BioAssay.
